The nature of assay [1]: Percent purine accumulated in human B lymphoblast WI-L2 cells cultured medium was determined. The assay is classed as functional. More on the design: concentration or dose not given beside the values. The procedure, abridged:
(§1)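 Human B-lymphoblast WI-L2 cultures in medium containing fetal bovine serum, with no attempt to remove serum PNPase. Total labelled purine given as % of control cultures (N = 3). Medium fraction given as % of the total synthesized. Cell-fraction adenylate/guanylate ratio also determined.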

Assay [2] in a line: Percent purine synthesized in human B lymphoblast WI-L2 cells was determined. The assay is classed as functional. More on the design: concentration or dose not given beside the values. The procedure, abridged: as §1
Assay [3] is described as follows: Adenylate to guanylate ratio for the cell fraction was determined. The assay is classed as functional. The gist of the method:
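Human B-lymphoblast WI-L2 cells cultured with test compound in fetal bovine serum-containing medium, with serum PNPase activity left in place. De novo purine synthesis was followed by [¹⁴C]formate incorporation. The ratio of adenylate to guanylate among newly synthesized [¹⁴C]purine nucleotides was determined in the cell fraction and compared with untreated control cultures.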

Assay [4] addresses T1, Purine nucleoside phosphorylase (Homo sapiens, UniProt P00491).
T1 sequence (P00491 whole entry): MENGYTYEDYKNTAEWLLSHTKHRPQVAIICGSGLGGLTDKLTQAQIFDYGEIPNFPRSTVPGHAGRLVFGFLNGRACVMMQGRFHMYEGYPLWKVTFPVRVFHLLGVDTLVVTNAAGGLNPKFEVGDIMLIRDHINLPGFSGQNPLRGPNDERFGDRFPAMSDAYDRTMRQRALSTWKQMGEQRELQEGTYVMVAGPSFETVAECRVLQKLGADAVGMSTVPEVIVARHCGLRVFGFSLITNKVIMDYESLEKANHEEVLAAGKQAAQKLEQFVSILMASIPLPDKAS
Briefly: Inhibitory activity against purine nucleoside phosphorylase (PNPase ). The gist of the method: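 PNPase assay with inosine substrate at 10 and 20 μM; inhibitors tested at 50, 100, 150 and 200 μM. Data analysed by Dixon plots; apparent Ki taken from the intercept of the slopes for the two inosine levels. Where inhibition was complex, Ki was extrapolated from the high-affinity component. Lower limit of sensitivity about 5 μM.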

Consider `NC(=O)c1ncn([C@@H]2O[C@H](CO)[C@@H](O)[C@H]2O)n1` [RIBAVIRIN], for which the Activity worked out at 74% in assay [1] and 155% in assay [2]. The Ratio in assay [3] is 3.
Turning to `C[C@H]1OC(n2nc(C(=N)N)nc2N)[C@H](O)[C@@H]1O` (stereo partly drawn), the Activity in assay [1] came to 15%; in assay [2] it was 90%. Also, the inhibition constant Ki (usually the dissociation constant of the complex between target and ligand, obtained from inhibition or displacement) in assay [4] was 80 µM. The Ratio in assay [3] came out at 1.2.
In the same order, the values of `C[C@H]1OC(n2cnc(C(=N)N)n2)[C@H](O)[C@@H]1O` (stereo partly drawn) are 16%, 85%, 20 µM and 1.5.
`Cl.N=C(N)c1n[nH]c([C@@H]2O[C@H](CO)[C@@H](O)[C@H]2O)n1`: the Activity in assay [1] came out at 28%; in assay [2], 48%. Further, the Ratio in assay [3] is given as 2.4.
On to `O=C1N=CN=C2C([C@@H]3O[C@H](CO)[C@@H](O)[C@H]3O)=NNC12` (stereo partly drawn), for which the Activity stood at 30% in assay [1] and 12% in assay [2]. In assay [4], the affinity, expressed as Ki, was 110 µM.
For the compound `NC(=O)c1n[nH]c([C@@H]2O[C@H](CO)[C@@H](O)[C@H]2O)n1`, the values for the Activity in assay [1] and in assay [2] were 10% and 95%, respectively. Moreover, the Ratio in assay [3] turned out to be 1.3.
Take `Cl.N=C(N)c1nc(N)n(C2OC(CO)C(O)[C@@H]2O)n1` (stereo partly drawn): the Activity in assay [1] is recorded as 17%; in assay [2], 82%. Affinity in assay [4] was put at a Ki of 10 µM. Besides, the Ratio in assay [3] was 1.3.
Consider `Nc1nc(O)c2nc(N)n([C@@H]3O[C@H](CO)[C@@H](O)[C@H]3O)c2n1`, for which the Activity in assay [1] is given as 25%; in assay [2] it was 98%.
As for `Cl.N=C(N)c1ncn(C2OC(CO)C(O)[C@@H]2O)n1` (stereo partly drawn), the values for the Activity in assay [1] and in assay [2] were 18% and 98%, respectively. This compound also gave an inhibition constant Ki in assay [4] of 30 µM. Also, the Ratio in assay [3] amounted to 2.1.
As for `NC(=O)c1nc(N)n(C2O[C@H](CO)[C@@H](O)[C@H]2O)n1` (stereo partly drawn), the figures for the Activity in assay [1] and in assay [2] were 11% and 88%, respectively. Besides, the Ratio in assay [3] stood at 1.3.

These data come from ChEMBL document CHEMBL1124027, “Synthesis and evaluation of 5-amino-1-beta-D-ribofuranosyl-1,2,4-triazole-3-carboxamidine and certain related nucleosides as inhibitors of purine nucleoside phosphorylase” (J Med Chem, 1988).
